Consider 5 molecules from ChEMBL document CHEMBL1140027, “Cycloalkanediamine derivatives as novel blood coagulation factor Xa inhibitors” (Bioorg Med Chem Lett, 2007).

pIC50: −log10 of the molar value.

The target in one test is Coagulation factor X (Homo sapiens, UniProt P00742). The test can be described thus: Inhibition of human factor 10a after 10 seconds.
Coagulation factor X, sequence (P00742 41-179 limits assumed): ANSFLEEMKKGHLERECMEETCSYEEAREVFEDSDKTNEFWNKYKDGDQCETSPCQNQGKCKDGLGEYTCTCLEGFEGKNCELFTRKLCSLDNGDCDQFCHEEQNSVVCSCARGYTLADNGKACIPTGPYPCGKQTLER
Coagulation factor X, sequence (P00742 235-488 limits assumed): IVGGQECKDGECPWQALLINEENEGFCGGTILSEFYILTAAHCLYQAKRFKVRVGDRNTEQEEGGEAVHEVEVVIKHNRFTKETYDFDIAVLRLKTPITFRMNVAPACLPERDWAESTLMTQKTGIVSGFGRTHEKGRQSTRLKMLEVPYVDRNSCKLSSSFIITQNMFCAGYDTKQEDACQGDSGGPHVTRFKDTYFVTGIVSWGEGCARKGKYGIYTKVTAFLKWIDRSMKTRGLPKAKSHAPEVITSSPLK
Details: not given
On to `CN1CCc2nc(C(=O)N[C@@H]3CCCCCC[C@H]3NC(=O)c3cc4cc(Cl)ccc4[nH]3)sc2C1` (relative stereo), for which the pIC50 is under 5.00.
Still for that read-out and setting: with `CN1CCc2nc(C(=O)N[C@@H]3C[C@@H]3NC(=O)c3cc4cc(Cl)ccc4[nH]3)sc2C1` (relative stereo) the figure was 6.73.
Still for that read-out and setting: with `CN1CCc2nc(C(=O)N[C@@H]3CC[C@H]3NC(=O)c3cc4cc(Cl)ccc4[nH]3)sc2C1` (relative stereo) the figure was 5.70; with `CN1CCc2nc(C(=O)N[C@@H]3CCC[C@H]3NC(=O)c3cc4cc(Cl)ccc4[nH]3)sc2C1` (relative stereo), 7.07.
On the same count and under the same terms, the same measure for `CN1CCc2nc(C(=O)N[C@@H]3CCCCC[C@H]3NC(=O)c3cc4cc(Cl)ccc4[nH]3)sc2C1` (relative stereo): 7.95.

The next test deals with Plasma. Kind of test: Anticoagulant potency in human plasma assessed as concentration required to double prothrombin time.
Details: not given
The test is classed as functional. The gist of the method: (§1)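 Prothrombin time in human or rat plasma on a microcoagulometer. Plasma (50 µL) mixed 1:1 with inhibitor or 4% DMSO/saline, incubated 1 min at 37 °C. Value is the concentration that doubles clotting time (PTCT2).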
In the case of `CN1CCc2nc(C(=O)N[C@@H]3CCC[C@H]3NC(=O)c3cc4cc(Cl)ccc4[nH]3)sc2C1` (relative stereo), the Activity worked out at 16 µM.
Same read-out and setting: the same measure for `CN1CCc2nc(C(=O)N[C@@H]3CCCCC[C@H]3NC(=O)c3cc4cc(Cl)ccc4[nH]3)sc2C1` (relative stereo): 11.7 µM.

The next test concerns the target Prothrombin (Homo sapiens, UniProt P00734). Kind of test: Inhibition of human factor 2a after 10 seconds.
Details: not given
Put shortly:
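Human thrombin (4 U/mL stock), inhibitor in 5% aqueous DMSO, in 0.1 M Tris–0.2 M NaCl–0.2% BSA pH 7.4. Chromogenic substrate S-2266 added, mixed 10 s at room temperature, OD/min read at 405 nm.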
`CN1CCc2nc(C(=O)N[C@@H]3CCC[C@H]3NC(=O)c3cc4cc(Cl)ccc4[nH]3)sc2C1` (relative stereo) showed a pIC50 of 4.44.
As for `CN1CCc2nc(C(=O)N[C@@H]3CCCCC[C@H]3NC(=O)c3cc4cc(Cl)ccc4[nH]3)sc2C1` (relative stereo), the pIC50 was under 4.00.

The test system of the next test is Plasma. Kind of test: Anticoagulant potency in rat plasma assessed as concentration required to double prothrombin time.
Details: not given
The test is classed as functional. The gist of the method:
as §1
Regarding `CN1CCc2nc(C(=O)N[C@@H]3CCC[C@H]3NC(=O)c3cc4cc(Cl)ccc4[nH]3)sc2C1` (relative stereo), the Activity came out at 30.1 µM.
With `CN1CCc2nc(C(=O)N[C@@H]3CCCCC[C@H]3NC(=O)c3cc4cc(Cl)ccc4[nH]3)sc2C1` (relative stereo), the Activity was determined as 14.1 µM.

The test system of the next test is Rattus norvegicus. Kind of test: Ex vivo inhibition of factor 10a in rat plasma at 30 mg/kg, po after 0.5 hr. The test is classed as functional.
Details: not given
Put shortly:
(§2)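 Fasted male Wistar rats dosed orally by stomach tube, compound in 0.5% methylcellulose; controls got vehicle. Citrated blood drawn under anesthesia at set times; platelet-poor plasma mixed with 0.1 U/mL human fXa in Tris–NaCl–BSA buffer pH 7.4, S-2222 added, 10 s at rt, OD/min at 405 nm. % inhibition versus vehicle-control plasma; mean ± SE, four rats.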
Regarding `CN1CCc2nc(C(=O)N[C@@H]3CCC[C@H]3NC(=O)c3cc4cc(Cl)ccc4[nH]3)sc2C1` (relative stereo), at 30 mg/kg the inhibition in vivo was 78.6%.
Same read-out and setting: with `CN1CCc2nc(C(=O)N[C@@H]3CCCCC[C@H]3NC(=O)c3cc4cc(Cl)ccc4[nH]3)sc2C1` (relative stereo) the figure was 79%.

The subject of another test is Rattus norvegicus. The test can be described thus: Ex vivo inhibition of factor 10a in rat plasma at 30 mg/kg, po after 1 hr. The test is classed as functional. The conditions noted are these: Rattus norvegicus, Plasma, po, 1 h. Put shortly:
as §2
For `CN1CCc2nc(C(=O)N[C@@H]3CCC[C@H]3NC(=O)c3cc4cc(Cl)ccc4[nH]3)sc2C1` (relative stereo), the inhibition in vivo at 30 mg/kg is 80.7%.
Same read-out and setting: with `CN1CCc2nc(C(=O)N[C@@H]3CCCCC[C@H]3NC(=O)c3cc4cc(Cl)ccc4[nH]3)sc2C1` (relative stereo) the figure was 66%.

The next test concerns Rattus norvegicus. Kind of test: Ex vivo inhibition of factor 10a in rat plasma at 30 mg/kg, po after 2 hrs. The test is classed as functional.
Details: not given
Put shortly:
as §2
Turning to `CN1CCc2nc(C(=O)N[C@@H]3CCC[C@H]3NC(=O)c3cc4cc(Cl)ccc4[nH]3)sc2C1` (relative stereo), at 30 mg/kg the inhibition in vivo was 78.4%.
On the same count and under the same terms, with `CN1CCc2nc(C(=O)N[C@@H]3CCCCC[C@H]3NC(=O)c3cc4cc(Cl)ccc4[nH]3)sc2C1` (relative stereo) the figure was 59%.

Another test deals with Rattus norvegicus. Kind of test: Ex vivo inhibition of factor 10a in rat plasma at 30 mg/kg, po after 4 hrs. The test is classed as functional.
Details: not given
Put shortly:
as §2
The molecule `CN1CCc2nc(C(=O)N[C@@H]3CCC[C@H]3NC(=O)c3cc4cc(Cl)ccc4[nH]3)sc2C1` (relative stereo) showed an inhibition in vivo at 30 mg/kg of 80.6%.
Same read-out and setting: with `CN1CCc2nc(C(=O)N[C@@H]3CCCCC[C@H]3NC(=O)c3cc4cc(Cl)ccc4[nH]3)sc2C1` (relative stereo) the figure was 49%.

The subject of a further test is Rattus norvegicus. Kind of test: Ex vivo anticoagulant potency in rat plasma assessed as […] at 30 mg/kg, po after 0.5 hr relative to control. The test is classed as functional.
Details: not given
Put shortly: (§3)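 Male Wistar rats, fasted overnight, given compound orally by stomach tube in 0.5% (w/v) methylcellulose; vehicle-dosed controls. At each sampling time the rats were anesthetized with ravonal and blood was drawn into trisodium citrate, then centrifuged to platelet-poor plasma. Plasma was incubated 1 min at 37 °C, clotting was started with thromboplastin C Plus (0.5 U/mL), and clotting time was measured on a microcoagulometer. Reported as fold prothrombin-time prolongation versus control; mean ± SE, four rats.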
With `CN1CCc2nc(C(=O)N[C@@H]3CCC[C@H]3NC(=O)c3cc4cc(Cl)ccc4[nH]3)sc2C1` (relative stereo), the Fold change is 1.12.
With `CN1CCc2nc(C(=O)N[C@@H]3CCCCC[C@H]3NC(=O)c3cc4cc(Cl)ccc4[nH]3)sc2C1` (relative stereo), the Fold change was determined as 1.05.

The subject of another test is Rattus norvegicus. Kind of test: Ex vivo anticoagulant potency in rat plasma assessed as […] at 30 mg/kg, po after 1 hr relative to control.
Details: not given
The test is classed as functional. The gist of the method:
as §3
`CN1CCc2nc(C(=O)N[C@@H]3CCC[C@H]3NC(=O)c3cc4cc(Cl)ccc4[nH]3)sc2C1` (relative stereo): the Fold change is listed as 1.14.
Same read-out and setting: with `CN1CCc2nc(C(=O)N[C@@H]3CCCCC[C@H]3NC(=O)c3cc4cc(Cl)ccc4[nH]3)sc2C1` (relative stereo) the figure was 1.02.

A further test deals with Rattus norvegicus. The test can be described thus: Ex vivo anticoagulant potency in rat plasma assessed as […] at 30 mg/kg, po after 2 hrs relative to control. The test is classed as functional.
Details: not given
Put shortly: as §3
For the molecule `CN1CCc2nc(C(=O)N[C@@H]3CCC[C@H]3NC(=O)c3cc4cc(Cl)ccc4[nH]3)sc2C1` (relative stereo), the Fold change was 1.26.
Same read-out and setting: the same measure for `CN1CCc2nc(C(=O)N[C@@H]3CCCCC[C@H]3NC(=O)c3cc4cc(Cl)ccc4[nH]3)sc2C1` (relative stereo): 1.

The subject of another test is Rattus norvegicus. The test can be described thus: Ex vivo anticoagulant potency in rat plasma assessed as […] at 30 mg/kg, po after 4 hrs relative to control. The test is classed as functional.
Details: not given
Put shortly:
as §3
`CN1CCc2nc(C(=O)N[C@@H]3CCC[C@H]3NC(=O)c3cc4cc(Cl)ccc4[nH]3)sc2C1` (relative stereo): the Fold change came out at 1.16.
Same read-out and setting: with `CN1CCc2nc(C(=O)N[C@@H]3CCCCC[C@H]3NC(=O)c3cc4cc(Cl)ccc4[nH]3)sc2C1` (relative stereo) the figure was 1.

Usually pIC50 stands for −log10 of the IC50, conventionally taken in molar units. Lower therefore signals a large IC50. By inhibition in vivo is commonly meant the share of the control response that was lost under treatment.
